The data set in a line: Toxicity liver stage against HepG2, at 10uM. It counts as cell-based. To be noted: human, HepG2-A16-CD81EGFP cells; read-out: INHIBITION
Further details: test concentration 10 uM, cell line HepG2-A16-CD81EGFP. The method, boiled down: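 Uninfected HepG2-A16-CD81EGFP cells, 3 × 10^3 per well, 1536-well, plated on prespotted compound at 10 μM final, parasite-free screening media added to match infected plates; puromycin 10 μM positive, DMSO 0.5% negative; run in parallel with 48 h PbLuc assay at 37 °C, 5% CO2; viability by CellTiter-Glo luminescence, normalized to controls.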
With `CCOCCCNC(=O)C(NC(=O)Cc1cccs1)c1ccccc1` (centres undefined), the cytotoxicity at 10 µM is 12.3%.

As for `COCCN1C[C@H]2CN(C(=O)c3ccno3)CCN2C1=O`, the cytotoxicity at 10 µM is 1.29%.

As for `COC(=O)c1ccc(-c2ccc(/C=C3\C(=O)NC(=N)N3C)o2)cc1`, the cytotoxicity at 10 µM is -66.3%.

Take `COc1cnc(CSc2nnc(C)s2)cc1OCC(N)=O`: the cytotoxicity at 10 µM is 8.52%.

Consider `O=C1CC2(CCN(C(=O)c3ccccn3)CC2)Oc2c(Br)cc(Br)cc21`, for which the cytotoxicity at 10 µM was 11.5%.

As for `CC(C)CN1CC(O)CN(S(=O)(=O)c2ccc(F)cc2)CC1=O` (centres undefined), the cytotoxicity at 10 µM amounted to 2.99%.

For the molecule `COc1ccccc1C(=O)N1CC(=O)N(CC2CC2)CC(O)C1` (centres undefined), the cytotoxicity at 10 µM stood at 5.99%.

Consider `COC(=O)c1ccc(C2CC(=O)Nc3c2cnn3C)cc1` (centres undefined), for which the cytotoxicity at 10 µM was -2.56%.

For the molecule `O=C(Cn1cnc2ccsc2c1=O)NCCCc1nnc2ccccn12`, the cytotoxicity at 10 µM came to 1.43%.

Consider `O=C(CCn1ccc(=O)[nH]c1=O)N1CCC(Oc2ccccn2)CC1`, for which the cytotoxicity at 10 µM was -1.47%.

For the molecule `Cn1cnc(S(=O)(=O)NCC2(O)CCOc3ccccc32)c1` (centres undefined), the cytotoxicity at 10 µM amounted to 12%.

Take `CS(=O)(=O)N1CCCC12CCCN(C(=O)c1cc(F)cc(F)c1)C2` (centres undefined): the cytotoxicity at 10 µM is -140%.

`Cc1ccc(NC(=O)CC2Cn3ncnc3NC2=O)cc1C` (centres undefined): the cytotoxicity at 10 µM was found to be 10.5%.

For `CCOCCCNC(=O)CN(c1cc(C)cc(C)c1)S(C)(=O)=O`, the cytotoxicity at 10 µM turned out to be 4.48%.

For the molecule `CCC(C)NC(=O)c1ccn(COc2ccccc2Cl)n1` (centres undefined), the cytotoxicity at 10 µM stood at 5.75%.

Take `Cc1cc(CN(C)C(=O)NC(C)Cc2ccco2)no1` (centres undefined): the cytotoxicity at 10 µM was 6.62%.

On to `CCc1nccn1C1CCCN(C(=O)c2ccnc(C)n2)C1` (centres undefined), for which the cytotoxicity at 10 µM is -1.12%.

`CC(C)c1noc(CS(=O)(=O)Cc2nc(C(C)C)no2)n1`: the cytotoxicity at 10 µM is -7.85%.

As for `CCN(Cc1cccc(NC(=O)COC)c1)C(C)=O`, the cytotoxicity at 10 µM is -125%.

With `O=C(NC1CCN(c2ccccc2Br)C1)c1c[nH]nn1` (centres undefined), the cytotoxicity at 10 µM was -17.9%.

Turning to `COCCN(Cc1sccc1C)C(=O)COc1ccccc1O`, the cytotoxicity at 10 µM is -145%.

Consider `O=C(C1CCCO1)N1CCC(Cn2cc(C3CCCC3)nn2)CC1` (centres undefined), for which the cytotoxicity at 10 µM was 5.61%.

For the molecule `CCCOCC1CCN(C(=O)Cn2cccc(C(F)(F)F)c2=O)C1` (centres undefined), the cytotoxicity at 10 µM is -16.3%.

As to `Cc1nc2c(NC(CC(C)(C)C)c3cccnc3)ncnc2o1` (centres undefined), the cytotoxicity at 10 µM worked out at 4.24%.

With `Cc1ccc(OCC2CCCN(c3nc(CO)cs3)C2)cc1` (centres undefined), the cytotoxicity at 10 µM amounted to 5.4%.

Turning to `Cc1cc(C(=O)N2CCn3nc(C(=O)NC4CC4)cc3C2)nc(C)n1`, the cytotoxicity at 10 µM came to 1.15%.

On to `O=S1(=O)C[C@@H]2[C@H](C1)N(Cc1ncc[nH]1)CCN2CCCc1ccccc1`, for which the cytotoxicity at 10 µM stood at 0.662%.

As to `Nc1cc(N2CCCC(Cc3ccc(F)cc3F)(C(=O)O)C2)ncn1` (centres undefined), the cytotoxicity at 10 µM worked out at 10.6%.

For `Cc1ccc(C(=O)NC2CCN(C)CC2)cc1N(C)S(C)(=O)=O`, the cytotoxicity at 10 µM is -0.853%.

Consider `CN(CC1CCCN1C)c1nccc(C2CCCC2)n1` (centres undefined), for which the cytotoxicity at 10 µM is -12.9%.

For `CNC(=O)CN1CCC(NC(=O)N(C)Cc2c(C)noc2C)CC1`, the cytotoxicity at 10 µM came out at 2.1%.

As to `CCCN1CCCC1Cn1nc(C)cc1C` (centres undefined), the cytotoxicity at 10 µM is -7.72%.

As to `Cc1[nH]c2c(C)cccc2c1CC(=O)N(C)CCN(C)C`, the cytotoxicity at 10 µM was determined as 1.14%.

Regarding `CN(C)C(=O)[C@H]1CO[C@H]2CCN(c3ncc(F)cn3)C[C@H]2C1`, the cytotoxicity at 10 µM amounted to 7.75%.

Consider `CS(=O)(=O)N1CCC2(CCCN(Cc3ccccn3)C2)CC1`, for which the cytotoxicity at 10 µM is -121%.

In the case of `Cc1cccc(CN2CC[C@H]3O[C@H](C(=O)Nc4cnccn4)CC[C@H]32)n1`, the cytotoxicity at 10 µM was -144%.

Consider `O=C(c1cccnc1)N1CCC2(CC1)CC(Oc1ccccc1)CO2` (centres undefined), for which the cytotoxicity at 10 µM was 1.65%.

With `CCn1cc2[nH]c(OC)c(CNC(=O)C3CCCN(C)C3)cc-2c1=O` (centres undefined), the cytotoxicity at 10 µM is 11.3%.

For the molecule `COCC1N(C(=O)c2ccco2)C2CCC1(O)CC2` (centres undefined), the cytotoxicity at 10 µM was 1.4%.
